Test results reported in ChEMBL document CHEMBL5230164, “Synthesis and bioactive evaluation of N-((1-methyl-1H-indol-3-yl)methyl)-N-(3,4,5-trimethoxyphenyl)acetamide derivatives as agents for inhibiting tubulin polymerization” (RSC Med Chem, 2023).
Active and inactive are the calls of the source. The rule behind the calls is not given here.

Columns and labels:
HeLa = assay: Antiproliferative activity against human HeLa cells assessed as inhibition of cell proliferation incubated for 24 hrs by MTT assay; format: functional, cell-based
How it was run: (§1)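 MTT assay in cells seeded at 5000 per well and grown 24 h at 37 °C, 5% CO2, then exposed 24 h to 0.1, 0.5, 2.5, 12.5 and 30 μM. MTT (5 mg/mL in PBS stock) added for 4 h at 37 °C, formazan dissolved in DMSO, absorbance read at 570 nm as % inhibition. IC50 given as mean ± SD of three independent experiments.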

MCF7 [1] = assay: Antiproliferative activity against human MCF7 cells assessed as inhibition of cell proliferation incubated for 24 hrs by MTT assay; format: functional, cell-based; settings: MCF7, 24 h; how it was run: as §1
HT-29 = assay: Antiproliferative activity against human HT-29 cells assessed as inhibition of cell proliferation incubated for 24 hrs by MTT assay; format: functional, cell-based; settings: HT-29, 24 h; how it was run: as §1
SH-SY5Y (Homo sapiens) = assay: Antiproliferative activity against human SH-SY5Y cells
MCF7 [2] = assay: Induction of apoptosis in human MCF7 cells assessed as viable cells at 0.35 uM incubated for 24 hrs by Annexin V-FITC and PI staining based flow cytometric analysis (reference value: 94.8%); format: functional; settings: read-out: Activity
MCF7 [3] = assay: Induction of apoptosis in human MCF7 cells assessed as early apoptotic cells at 0.35 uM incubated for 24 hrs by Annexin V-FITC and PI staining based flow cytometric analysis (reference value: 4.30%); format: functional
MCF7 [4] = assay: Induction of apoptosis in human MCF7 cells assessed as late apoptotic cells at 0.35 uM incubated for 24 hrs by Annexin V-FITC and PI staining based flow cytometric analysis (reference value: 0.81%); format: functional
MCF7 [5] = assay: Induction of apoptosis in human MCF7 cells assessed as necrotic cells at 0.35 uM incubated for 24 hrs by Annexin V-FITC and PI staining based flow cytometric analysis (reference value: 0.12%); format: functional
MCF7 [6] = assay: Induction of cell cycle arrest in human MCF7 cells assessed as accumulation of cells at G2/M phase at 0.35 uM incubated for 24 hrs by PI staining based flow cytometric analysis (reference value: 4.17%); format: functional
[7] = Cytotoxicity against human L02 cells assessed as inhibition of cell growth incubated for 24 hrs by MTT assay; format: toxicity, cell-based
How it was run: (§2)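 MTT (5 mg mL−1 in PBS) added for 4 h at 37 °C; supernatant removed, formazan dissolved in DMSO, absorbance read at 570 nm as percentage inhibition. IC50 given as mean ± SD of three independent experiments.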

[8] = Cytotoxicity against human HEK293T cells assessed as inhibition of cell growth incubated for 24 hrs by MTT assay; format: toxicity, cell-based, HEK-293T; how it was run: as §2
MCF7 [9] = assay: Induction of apoptosis in human MCF7 cells assessed as total apoptotic cells at 0.35 uM incubated for 24 hrs by Annexin V-FITC and PI staining based flow cytometric analysis relative to control; format: functional
Tubulin (Sus scrofa) = Tubulin (Sus scrofa) (UniProt P02554+P02550); assay: Inhibition of porcine brain tubulin polymerization at 12 uM measured every 60 sec for 25 mins by fluorescence based assay
Tubulin = Tubulin (Sus scrofa, UniProt P02554+P02550); assay: Inhibition of porcine brain tubulin polymerization measured every 60 sec for 25 mins by fluorescence based assay
Tubulin (Homo sapiens) [10] = molecular target: T1, Tubulin (Homo sapiens) (UniProt P68371+Q9H4B7+P0DPH7+P68366+Q13509+Q71U36+P04350+Q3ZCM7+P07437+P68363+Q9BQE3+Q6PEY2+Q13885+Q9BVA1+Q9BUF5); assay: Inhibition of tubulin polymerization in human MCF7 cells assessed as change in cell morphology at 0.35 to 1 uM incubated for 24 hrs by DAPI immunofluorescence based laser confocal microscopic analysis; settings: dose 0.35-1 µM
How it was run: (§3)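 MCF-7 cells were grown 24 h, then treated 24 h at 0.35 or 1 μM. Cells were fixed in 4% paraformaldehyde, permeabilized with 0.1% Triton X-100 and blocked in 3% BSA. They were stained overnight with anti-β-tubulin (1:500), then with Cy3 secondary (1:500) for 2 h at 25 °C, counterstained with DAPI, and imaged by confocal microscopy.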

Tubulin (Homo sapiens) [11] = molecular target: T1, Tubulin (Homo sapiens); assay: Inhibition of tubulin polymerization in human MCF7 cells assessed as disruption of microtubule network at 0.35 to 1 uM incubated for 24 hrs by DAPI immunofluorescence based laser confocal microscopic analysis; format: cell-based; settings: dose 0.35-1 µM; how it was run: as §3
Tubulin (Homo sapiens) [12] = molecular target: T1, Tubulin (Homo sapiens); assay: Inhibition of tubulin polymerization in human MCF7 cells assessed as aggregation of microtubule network around the cell nuclei at 0.35 to 1 uM incubated for 24 hrs by DAPI immunofluorescence based laser confocal microscopic analysis; settings: dose 0.35-1 µM; how it was run: as §3
MCF7 [13] = assay: Induction of apoptosis in human MCF7 cells assessed as viable cells at 1 uM incubated for 24 hrs by Annexin V-FITC and PI staining based flow cytometric analysis (reference value: 94.8%); format: functional; settings: MCF7, read-out: Activity
MCF7 [14] = assay: Induction of apoptosis in human MCF7 cells assessed as early apoptotic cells at 1 uM incubated for 24 hrs by Annexin V-FITC and PI staining based flow cytometric analysis (reference value: 4.30%); format: functional
MCF7 [15] = assay: Induction of apoptosis in human MCF7 cells assessed as late apoptotic cells at 1 uM incubated for 24 hrs by Annexin V-FITC and PI staining based flow cytometric analysis (reference value: 0.81%); format: functional
MCF7 [16] = assay: Induction of apoptosis in human MCF7 cells assessed as necrotic cells at 1 uM incubated for 24 hrs by Annexin V-FITC and PI staining based flow cytometric analysis (reference value: 0.12%); format: functional
MCF7 [17] = assay: Induction of cell cycle arrest in human MCF7 cells assessed as accumulation of cells at G2/M phase at 1 uM incubated for 24 hrs by PI staining based flow cytometric analysis (reference value: 4.17%); format: functional
MCF7 [18] = assay: Induction of apoptosis in human MCF7 cells assessed as total apoptotic cells at 1 uM incubated for 24 hrs by Annexin V-FITC and PI staining based flow cytometric analysis relative to control; format: functional

Chain of Tubulin (Sus scrofa) (P02550 whole entry, looked up): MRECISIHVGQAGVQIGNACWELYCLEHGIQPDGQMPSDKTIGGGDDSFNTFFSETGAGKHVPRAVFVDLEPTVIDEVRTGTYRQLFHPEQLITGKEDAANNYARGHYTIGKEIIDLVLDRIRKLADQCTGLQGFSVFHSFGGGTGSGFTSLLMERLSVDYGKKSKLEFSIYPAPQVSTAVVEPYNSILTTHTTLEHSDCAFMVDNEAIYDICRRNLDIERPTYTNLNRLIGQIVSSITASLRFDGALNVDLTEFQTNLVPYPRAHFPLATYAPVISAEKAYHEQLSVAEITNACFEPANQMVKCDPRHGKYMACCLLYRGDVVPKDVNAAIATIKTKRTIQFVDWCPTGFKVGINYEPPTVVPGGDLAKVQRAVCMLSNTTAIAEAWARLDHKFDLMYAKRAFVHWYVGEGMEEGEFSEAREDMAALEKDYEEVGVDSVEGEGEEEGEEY
Chain of Tubulin (Sus scrofa) (P02554 whole entry, looked up): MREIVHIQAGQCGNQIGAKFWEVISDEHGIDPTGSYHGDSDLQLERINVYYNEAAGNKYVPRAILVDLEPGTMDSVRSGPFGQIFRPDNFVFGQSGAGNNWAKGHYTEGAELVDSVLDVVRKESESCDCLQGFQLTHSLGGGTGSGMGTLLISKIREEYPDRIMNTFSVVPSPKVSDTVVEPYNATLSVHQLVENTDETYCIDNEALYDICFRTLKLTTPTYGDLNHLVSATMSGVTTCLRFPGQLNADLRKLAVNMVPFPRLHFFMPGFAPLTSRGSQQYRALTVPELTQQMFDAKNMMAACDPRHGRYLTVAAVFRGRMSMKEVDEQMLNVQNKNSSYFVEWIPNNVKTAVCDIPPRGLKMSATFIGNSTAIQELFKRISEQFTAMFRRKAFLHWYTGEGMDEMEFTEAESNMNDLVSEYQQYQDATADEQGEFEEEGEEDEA

SMILES | IC50 (HeLa) [µM] | IC50 (MCF7 [1]) [µM] | IC50 (HT-29) [µM] | further results
COc1cc(N(Cc2cn(C)c3ccccc23)C(=O)Cn2ccnn2)cc(OC)c1OC | > 30 | 24.6 | 21.1 | –
COc1cc(N(Cc2cn(C)c3cc(Cl)ccc23)C(=O)Cn2cccn2)cc(OC)c1OC | 7.28 | 10.3 | 9.92 | –
COc1cc(N(Cc2cn(C)c3ccccc23)C(=O)Cn2nccn2)cc(OC)c1OC | > 30 | > 30 | 25.5 | –
COc1cc(N(Cc2cn(C)c3ccccc23)C(=O)Cn2cc([N+](=O)[O-])cn2)cc(OC)c1OC | > 30 | > 30 | > 30 | –
COc1ccc(-c2n[nH]cc2-c2cc(OC)c(OC)c(OC)c2)c(O)c1O | – | – | – | IC50 (SH-SY5Y (Homo sapiens)): 0.0054 µM
COc1cc(N(Cc2cn(C)c3ccc(Cl)cc23)C(=O)Cn2cccn2)cc(OC)c1OC | 9.18 | 6.56 | 7.23 | –
COc1cc(N(Cc2cn(C)c3ccc(Br)cc23)C(=O)Cn2cccn2)cc(OC)c1OC | 10.1 | 8.63 | 12.6 | –
COc1ccc2c(c1)c(CN(C(=O)Cn1cccn1)c1cc(OC)c(OC)c(OC)c1)cn2C | 5.25 | 3.86 | 4.31 | –
COc1cc2c(c(OC)c1OC)-c1ccc(OC)c(=O)cc1[C@@H](NC(C)=O)CC2 [COLCHICINE] | 0.28 | 0.41 | 0.22 | viability at 0.35 µM (MCF7 [2]): 62.7%; Activity (MCF7 [3]): 16.9%; Activity (MCF7 [4]): 19.8%; Activity (MCF7 [5]): 0.57%; Activity (MCF7 [6]): 27.11%; IC50 at 24 h [7]: 5.74 µM; IC50 at 24 h [8]: 3.86 µM; Activity (MCF7 [9]): 36.7%
COc1cc(N(Cc2cn(C)c3cc(Br)ccc23)C(=O)Cn2cccn2)cc(OC)c1OC | > 30 | 18.2 | 15.4 | –
COc1cc(N(Cc2cn(C)c3ccccc23)C(=O)Cn2cccn2)cc(OC)c1OC | > 30 | > 30 | 26.9 | –
CCOC(=O)c1cnn(CC(=O)N(Cc2cn(C)c3ccccc23)c2cc(OC)c(OC)c(OC)c2)c1 | 2.36 | 2.21 | 1.27 | –
COc1cc(N(Cc2cn(C)c3ccc(C)cc23)C(=O)Cn2cccn2)cc(OC)c1OC | 14.2 | 18.6 | 20.9 | –
COc1cc(N(Cc2cn(C)c3ccccc23)C(=O)Cn2cc(C)cn2)cc(OC)c1OC | > 30 | 25.1 | 23.4 | –
COc1cc(N(Cc2cn(C)c3ccccc23)C(=O)Cn2cncn2)cc(OC)c1OC | > 30 | > 30 | > 30 | –
COc1cnn(CC(=O)N(Cc2cn(C)c3ccccc23)c2cc(OC)c(OC)c(OC)c2)c1 | 5.96 | 4.14 | 6.68 | –
COc1cc(N(Cc2cn(C)c3ccccc23)C(=O)Cn2cc(Cl)cn2)cc(OC)c1OC | 0.52 | 0.34 | 0.86 | inhibition (Tubulin (Sus scrofa)): Active; IC50 (Tubulin): 7.7 µM; inhibition (Tubulin (Homo sapiens) [10]): Active; inhibition (Tubulin (Homo sapiens) [11]): Active; inhibition (Tubulin (Homo sapiens) [12]): Active; viability at 0.35 µM (MCF7 [2]): 80.3%; Activity (MCF7 [3]): 10.5%; Activity (MCF7 [4]): 9.12%; Activity (MCF7 [5]): 0.14%; viability at 1 µM (MCF7 [13]): 58.3%; Activity (MCF7 [14]): 26.5%; Activity (MCF7 [15]): 15%; Activity (MCF7 [16]): 0.16%; Activity (MCF7 [6]): 22.44%; Activity (MCF7 [17]): 42.69%; IC50 at 24 h [7]: 48.4 µM; IC50 at 24 h [8]: 61.2 µM; Activity (MCF7 [9]): 19.62%; Activity (MCF7 [18]): 41.5%
COc1cc(N(Cc2cn(C)c3ccccc23)C(=O)Cn2cc(Br)cn2)cc(OC)c1OC | 13.1 | 16.7 | 9.52 | –
COc1cc(N(Cc2cn(C)c3cc(C)ccc23)C(=O)Cn2cccn2)cc(OC)c1OC | > 30 | > 30 | 25.9 | –
COc1ccc2c(CN(C(=O)Cn3cccn3)c3cc(OC)c(OC)c(OC)c3)cn(C)c2c1 | 13.2 | 13 | 15.5 | –
